Experimental data from ChEMBL document CHEMBL5131497, “Design, Synthesis, and Characterization of TNP-2198, a Dual-Targeted Rifamycin-Nitroimidazole Conjugate with Potent Activity against Microaerophilic and Anaerobic Bacterial Pathogens” (J Med Chem, 2022).
In brackets after ≈: the same amount, converted by molar mass.

Tests used:
Format in all cases: functional
Prevotella disiens = experiment: Antibacterial activity against Prevotella disiens MMX 3457
Peptostreptococcus sp. = experiment: Antibacterial activity against Peptostreptococcus magnus ATCC 14956
Bacteroides uniformis = experiment: Antibacterial activity against Bacteroides uniformis MMX 1277
Bacteroides fragilis = experiment: Antibacterial activity against metronidazole-resistant Bacteroides fragilis MMX 3387
Campylobacter gracilis = experiment: Antibacterial activity against Bacteroides gracilis ATCC 33236 MMX 1270
[1] = system: Bacteroides thetaiotaomicron; experiment: Antibacterial activity against metronidazole-resistant Bacteroides thetaiotaomicron MMX 3409
Clostridioides difficile [2] = experiment: Antibacterial activity against rifampicin-resistant Clostridium difficile MMX 3587
Phocaeicola vulgatus = experiment: Antibacterial activity against Bacteroides vulgatus MMX 8348
Helicobacter pylori [3] = experiment: Antibacterial activity against metronidazole/rifampicin-resistant Helicobacter pylori CB1893 harboring rpoBL525I/D530N/rdxAR16S mutant measured after 5 days by agar dilution method; conditions: CB1893, 120 h, time 5 day
Outline: (§1)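 Agar dilution per CLSI. Wild-type ATCC 700392 (CB1531) and its derivatives carry defined resistance determinants. Drugs, alone or in 1:1 molar mixtures, were diluted 2-fold from 100× stocks into Mueller–Hinton agar with aged (≥2 weeks) sheep blood (5% v/v). MIC read after 5 days at 35 °C under microaerobic conditions from a campylobacter gas-generating system.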

Helicobacter pylori [4] = experiment: Antibacterial activity against Helicobacter pylori ATCC 700392
Outline: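 Agar dilution per CLSI. Wild-type H. pylori ATCC 700392 (CB1531). Drugs prepared from 100× stocks as 2-fold dilutions in Mueller–Hinton agar with aged (≥2 weeks) sheep blood (5% v/v). Combinations were at 1:1 molar ratio. MIC read after 5 days at 35 °C under microaerobic atmosphere from a campylobacter gas-generating system.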

Helicobacter pylori [5] = experiment: Antibacterial activity against metronidazole/rifampicin-resistant Helicobacter pylori CB1771 harboring rpoBL525I/D530N/rdxAE75stop mutant at 1:1 compound to metronidazole molar ratio measured after 5 days in presence of metronidazole by agar dilution method; conditions: CB1771, 120 h, time 5 day; outline: as §1
Helicobacter pylori [6] = experiment: Antibacterial activity against rifampicin-resistant Helicobacter pylori CB1903 harboring rpoBD530V mutant at 1:1 compound to metronidazole molar ratio measured after 5 days in presence of metronidazole by agar dilution method; conditions: CB1903, 120 h, time 5 day; outline: as §1
Staphylococcus aureus = experiment: Antibacterial activity against Staphylococcus aureus ATCC 29213
Helicobacter pylori [7] = experiment: Antibacterial activity against metronidazole/rifampicin-resistant Helicobacter pylori CB1893 harboring rpoBL525I/D530N/rdxAR16S mutant at 1:1 compound to metronidazole molar ratio measured after 5 days in presence of metronidazole by agar dilution method; conditions: CB1893, 120 h, time 5 day; outline: as §1
Helicobacter pylori [8] = experiment: Antibacterial activity against rifampicin-resistant Helicobacter pylori CB1902 harboring rpoBV149F mutant at 1:1 compound to metronidazole molar ratio measured after 5 days in presence of metronidazole by agar dilution method; conditions: CB1902, 120 h, time 5 day; outline: as §1
Clostridioides difficile [9] = experiment: Antibacterial activity against Clostridioides difficile ATCC 9689
Helicobacter pylori [10] = experiment: Antibacterial activity against rifampicin-resistant Helicobacter pylori CB1614 harboring rpoBL525I/D530N mutant measured after 5 days by agar dilution method; conditions: CB1614, 120 h, time 5 day; outline: as §1
Helicobacter pylori [11] = experiment: Antibacterial activity against rifampicin-resistant Helicobacter pylori CB1903 harboring rpoBD530V mutant measured after 5 days by agar dilution method; conditions: CB1903, 120 h, time 5 day; outline: as §1
Helicobacter pylori [12] = experiment: Antibacterial activity against rifampicin-resistant Helicobacter pylori CB1614 harboring rpoBL525I/D530N at 1:1 compound to metronidazole molar ratio measured after 5 days in presence of metronidazole by agar dilution method; conditions: CB1614, 120 h, time 5 day; outline: as §1
Helicobacter pylori [13] = experiment: Antibacterial activity against rifampicin-resistant Helicobacter pylori CB1902 harboring rpoBV149F mutant measured after 5 days by agar dilution method; conditions: CB1902, 120 h, time 5 day; outline: as §1
Helicobacter pylori [14] = experiment: Antibacterial activity against metronidazole/rifampicin-resistant Helicobacter pylori CB1771 harboring rpoBL525I/D530N/rdxAE75stop mutant measured after 5 days by agar dilution method; conditions: CB1771, 120 h, time 5 day; outline: as §1
Helicobacter pylori [15] = experiment: Antibacterial activity against metronidazole-resistant Helicobacter pylori CB1573 harboring rdxAR16S mutant at 1:1 compound to metronidazole molar ratio measured after 5 days in presence of metronidazole by agar dilution method; conditions: CB1573, 120 h, time 5 day; outline: as §1

Compound CCC[C@@H]1C[C@@H](C(=O)N[C@@H]([C@H]2O[C@H](SC)[C@H](O)[C@@H](O)[C@H]2O)[C@H](C)Cl)N(C)C1 [CLINDAMYCIN] has an MIC (Prevotella disiens) of 0.25 µg/mL (≈ 0.588 µM), an MIC (Peptostreptococcus sp.) of 1 µg/mL (≈ 2.35 µM) and an MIC (Bacteroides uniformis) of 0.25 µg/mL (≈ 0.588 µM). It also gave an MIC (Bacteroides fragilis) of 2 µg/mL (≈ 4.71 µM), an MIC (Campylobacter gracilis) of 0.06 µg/mL (≈ 0.141 µM) and an MIC [1] of over 64 µg/mL. It also gave an MIC (Clostridioides difficile [2]) of 8 µg/mL (≈ 18.8 µM) and an MIC (Phocaeicola vulgatus) of 0.25 µg/mL (≈ 0.588 µM).
CO[C@H]1/C=C/O[C@@]2(C)Oc3c(C)c(O)c4c(c3C2=O)C2=NC3(CCN(CC(C)C)CC3)NC2=C(NC(=O)/C(C)=C\C=C\[C@H](C)[C@H](O)[C@@H](C)[C@@H](O)[C@@H](C)[C@H](OC(C)=O)[C@@H]1C)C4=O [RIFABUTIN] showed an MIC (Helicobacter pylori [3]) of 16 µg/mL (≈ 18.9 µM), an MIC (Helicobacter pylori [4]) of 0.001 µg/mL (≈ 0.00118 µM) and an MIC (Helicobacter pylori [5]) of 16 µg/mL. For the same compound, the MIC (Helicobacter pylori [6]) was 1 µg/mL, the MIC (Staphylococcus aureus) was 0.03 µg/mL (≈ 0.0354 µM) and the MIC (Helicobacter pylori [7]) was 16 µg/mL. For the same compound, the MIC (Helicobacter pylori [8]) was 2 µg/mL, the MIC (Clostridioides difficile [9]) was 0.0001 µg/mL (≈ 0.000118 µM) and the MIC (Helicobacter pylori [10]) was 16 µg/mL (≈ 18.9 µM). The MIC (Helicobacter pylori [11]) was 16 µg/mL (≈ 18.9 µM), the MIC (Helicobacter pylori [12]) was 2 µg/mL and the MIC (Helicobacter pylori [13]) was 16 µg/mL (≈ 18.9 µM). The MIC (Helicobacter pylori [14]) was 16 µg/mL (≈ 18.9 µM) and the MIC (Helicobacter pylori [15]) was at most 0.002 µg/mL.
